≈ marks a conversion by molar mass, not a printed value.
Columns and labels:
[1] = system: Caenorhabditis elegans; experiment: Nematicidal activity against Caenorhabditis elegans assessed as mortality at 200 ppm after 24 hr; type: functional
How it was run: (§1)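 C. elegans grown on NG agar carrying E. coli. 15-20 worms in 48 µL saline per well, 3 wells per treatment, plus 2 µL 50% DMSO with or without test material (200 ppm). Plates covered and kept in a humid chamber. Dead nematodes counted microscopically at 2, 4, 6 and 24 h.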

[2] = system: Athelia rolfsii; experiment: Fungicidal activity against Athelia rolfsii assessed as mycelial growth inhibition; type: functional; conditions: Agroathelia rolfsii; read-out: ED50 (the source's name)
How it was run: (§2)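 Poisoned food technique on potato-dextrose-agar. Fungi kept on PDA slants at 25 °C and subcultured before testing. A stock in acetone (65 mg/4 mL) was diluted into PDA to about 500, 250, 100, 25 and 5 mg/L; acetone was the control. A 5-mm fungal disk was placed centrally, 2 dishes per treatment, 26 (±2) °C until control growth was nearly complete (2-3 days). Colony diameter was measured in three directions, and % and corrected inhibition were calculated.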

[3] = system: Rhizoctonia solani; experiment: Fungicidal activity against Rhizoctonia solani assessed as mycelial growth inhibition; type: functional; conditions: read-out: ED50 (the source's name); how it was run: as §2
[4] = system: Rotylenchulus reniformis; experiment: Nematicidal activity against fourth-stage juvenile of Rotylenchulus reniformis (reniform nematode) assessed as juvenile immobility after 72 hr by stereoscopic binocular microscopic analysis; type: functional, organism-based
How it was run: (§3)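 Juveniles came from a single-egg-mass culture maintained on cowpea in sterilized soil-sand. Exposed in Petri dishes, 3 per treatment, with water plus ethanol as control. Immobility scored by stereomicroscope at 72 h. Revival test: 48 h in distilled water, and revived juveniles were subtracted. Mortality was Abbott-corrected, with LC50 in ppm.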

[5] = system: Athelia rolfsii; experiment: Fungicidal activity against Athelia rolfsii assessed as mycelial growth inhibition applied as 20% powdery concentrate; type: functional; conditions: Agroathelia rolfsii; read-out: ED50 (the source's name); how it was run: as §2
[6] = system: Rhizoctonia solani; experiment: Fungicidal activity against Rhizoctonia solani assessed as mycelial growth inhibition applied as 90% powdery concentrate; type: functional; conditions: read-out: ED50 (the source's name); how it was run: as §2
[7] = system: Rotylenchulus reniformis; experiment: Nematicidal activity against fourth-stage juvenile of Rotylenchulus reniformis (reniform nematode) assessed as juvenile immobility applied as 20% powdery concentrate after 72 hr by stereoscopic binocular microscopic analysis; type: functional, organism-based; how it was run: as §3
[8] = system: Rotylenchulus reniformis; experiment: Nematicidal activity against fourth-stage juvenile of Rotylenchulus reniformis (reniform nematode) assessed as juvenile immobility applied as 90% powdery concentrate after 72 hr by stereoscopic binocular microscopic analysis; type: functional, organism-based; how it was run: as §3
[9] = system: Rhizoctonia solani; experiment: Fungicidal activity against Rhizoctonia solani assessed as mycelial growth inhibition applied as 20% powdery concentrate; type: functional; conditions: read-out: ED50 (the source's name); how it was run: as §2
[10] = system: Athelia rolfsii; experiment: Fungicidal activity against Athelia rolfsii assessed as mycelial growth inhibition applied as 60% powdery concentrate; type: functional; conditions: Agroathelia rolfsii; read-out: ED50 (the source's name); how it was run: as §2
[11] = system: Rotylenchulus reniformis; experiment: Nematicidal activity against fourth-stage juvenile of Rotylenchulus reniformis (reniform nematode) assessed as juvenile immobility applied as 60% powdery concentrate after 72 hr by stereoscopic binocular microscopic analysis; type: functional, organism-based; how it was run: as §3
[12] = system: Rhizoctonia solani; experiment: Fungicidal activity against Rhizoctonia solani assessed as mycelial growth inhibition applied as 60% powdery concentrate; type: functional; conditions: read-out: ED50 (the source's name); how it was run: as §2
[13] = system: Caenorhabditis elegans; experiment: Nematicidal activity against Caenorhabditis elegans assessed as mortality applied as 20% powdery concentrate after 24 hr; type: functional; how it was run: as §1

Compound	mortality at 200 ppm [1] [%]	EC50 [2] [µg/mL]	EC50 [3] [µg/mL]	EC50 [4] [ppm]	EC50 [5] [µg/mL]	EC50 [6] [µg/mL]	EC50 [7] [ppm]	EC50 [8] [ppm]	EC50 [9] [µg/mL]	EC50 [10] [µg/mL]	EC50 [11] [ppm]	EC50 [12] [µg/mL]	mortality [13] [%]
C/C=C(\C)C(=O)O[C@H]1C[C@@H](OC(C)=O)[C@@]2(C(=O)OC)CO[C@H]3[C@@H](O)[C@@](C)([C@]45O[C@@]4(C)[C@H]4C[C@@H]5O[C@@H]5OC=C[C@@]54O)[C@@H]4[C@H](O)OC[C@@]14[C@@H]32 [AZADIRACHTIN H]	65	43.9 (≈ 66.2 µM)	63.7 (≈ 96.1 µM)	141.2	–	–	–	–	–	–	–	–	–
C/C=C(\C)C(=O)O[C@H]1C[C@@H](OC(C)=O)[C@@]2(C(=O)OC)CO[C@H]3[C@@H](O)[C@@](C)([C@]45O[C@@]4(C)[C@@H]4C[C@H]5O[C@@H]5OC=C[C@@]54O)[C@H]4[C@]1(CO[C@]4(O)C(=O)OC)[C@@H]32 [AZADIRACHTIN A]	56	93.6 (≈ 130 µM)	–	–	140 (≈ 195 µM)	105 (≈ 145 µM)	193.9	119.1	165 (≈ 229 µM)	122 (≈ 169 µM)	151.9	132 (≈ 183 µM)	50
C/C=C(\C)C(=O)O[C@@H]1C[C@H](O)[C@]23CO[C@H](C(=O)OC)[C@H]2[C@](C)([C@]24O[C@@]2(C)[C@H]2C[C@@H]4O[C@@H]4OC=C[C@@]42O)[C@H](O)[C@@H]2OC[C@@]1(C(=O)OC)[C@H]23 [AZADIRACHTIN B]	64	76.2 (≈ 115 µM)	85.9 (≈ 130 µM)	96.6	–	–	–	–	–	–	–	–	–
